The values below come from publication PMC12145421 (NPJ Science of Food, 2025).

Each structure is given as a SMILES string. Values after ≈ are worked out from the molar mass of the structure shown.

Series [1] is described as follows: Solubility studies of CoQ10 in water by HPLC. The series is classed as physicochemical. Put shortly: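 The powder was mixed with an equal volume of water to give a supersaturated solution. It was shaken at 200 rpm in a 25 °C water bath for 24 h. CoQ10 was measured by HPLC on a C8 column at 45 °C with methanol at 1 mL/min, against a 0.05–25 μg/mL standard curve. Triplicate independent experiments; mean ± SD.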

Series [2] can be described thus: In vivo bioavailability study, plasma CoQ10 after oral administration to rats. Conditions: male, SD, rat, 15 mg/kg. The essentials:
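Six-week-old SPF male rats (180–200 g), acclimatised ≥3 days at 23–25 °C with a 12 h light/dark cycle, n = 5 per group, fasted 12 h. Oral 15 mg/kg dose in 0.5% (w/v) sodium CMC. Tail-vein blood at 0, 0.5, 1, 2, 4, 8, 12 and 24 h. Plasma extracted with n-propanol and assayed by HPLC against a 0–3000 ng/mL plasma standard curve. Non-compartmental model; AUC by linear trapezoid.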

In turn, `COC1=C(OC)C(=O)C(C/C=C(\C)CC/C=C(\C)CC/C=C(\C)CC/C=C(\C)CC/C=C(\C)CC/C=C(\C)CC/C=C(\C)CC/C=C(\C)CC/C=C(\C)CCC=C(C)C)=C(C)C1=O` [CoQ10, Coenzyme Q10] showed a solubility at 24 h in series [1] of 2.3 µg/mL (≈ 2.66 µM). Moreover, in series [2], the area under the curve AUC(0-t) is 196 ± 96.9 ng·h/mL and the peak level (Cmax) was 50.3 ± 5.7 ng/mL. Besides, in series [2] (Tmax, rats, oral, n = 5, plasma CoQ10), the time of peak concentration (Tmax) was ~1 h.
